Calls of active or inactive are those of the source. The calls are words filed in the database; no cut-off is given here.

The target in data set [1] is Butyrophilin subfamily 3 member A1 (Homo sapiens) (UniProt O00481). The data set is described as follows: Activation of BTN3A1 in human Vgamma9Vdelta2 T cells assessed as induction of interleukin 2 stimulated cell proliferation by measuring increase in gammadelta T cell receptor positive cells at 0.1 uM treated for 72 hrs measured on day 11 post last treatment by flow cytometry. The procedure, abridged:
(§1)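 Human peripheral blood mononuclear cells exposed to compound for 72 h together with interleukin 2, then grown for 11 days. CD3+/γδ TCR+ cells were scored by flow cytometry. […] Negative controls were cells with or without interleukin 2 and no compound. Bars show mean and SD, n=3, with ANOVA and Tukey post-hoc test.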
For orientation: A flow cytometer gives signals particle by particle.

Data set [2] shares this target. The data set is described as follows: Activation of BTN3A1 in human Vgamma9Vdelta2 T cells assessed as induction of interleukin 2 stimulated cell proliferation by measuring increase in CD3 positive cells at 0.1 uM treated for 72 hrs measured on day 11 post last treatment by flow cytometry. It counts as cell-based. The procedure, abridged: as §1
The nature of data set [3]: Selectivity index, ratio of IC50 for human Vgamma9Vdelta2 T cells to EC50 for BTN3A1 in human Vgamma9Vdelta2 T cells. It counts as functional.
The target in data set [4] is Butyrophilin subfamily 3 member A1 (Homo sapiens) (UniProt O00481). The data set is described as follows: Potency index, ratio of HMBPP EC50 to compound EC50 for BTN3A1 in human Vgamma9Vdelta2 T cells.
Data set [5] can be described thus: Toxicity in human Vgamma9/Vdelta2 T cells treated for 72 hrs measured on day 11 post last treatment by flow cytometry. It counts as cell-based, Vgamma9/Vdelta2 T cell. The procedure, abridged:
(§2)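 Human peripheral blood mononuclear cells were treated with compound for 72 h, cultured to day 11, and Vγ9Vδ2 (CD3+/γδ TCR+) cells were assessed by flow cytometry over a dose-response range. Interleukin 2 and untreated controls were included. Runs were done at least three independent times using cells from at least 2 donors.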

The test system of a further data set is K562. Briefly: Antiproliferative activity against human K562 cells after 72 hrs by fluorescence spectroscopy. It counts as cell-based. Particulars: K562, 72 h. The procedure, abridged:
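K562 cells at 1 × 10^4 cells/100 μL exposed to compounds for 72 h. Fluorescent viability reagent added for the final 2 h, then fluorescence read. Viability expressed as percent of untreated cells after subtracting a media-only blank.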

The nature of data set [6]: Safety index, ratio of HMBPP IC50 to compound IC50 for human K562 cells. It counts as ADME, cell-based. Particulars: read-out: Ratio IC50. The procedure, abridged: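 Direct K562 toxicity: 1 × 10^4 cells/100 μL exposed to compounds for 72 h, with cell quantibluo reagent added for the final 2 h and a fluorescence read-out. Viable cells were expressed as % of untreated control after subtracting a media-only blank, giving an IC50. The fold value divides the reference IC50 by the test IC50.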

The target in data set [7] is Butyrophilin subfamily 3 member A1 (Homo sapiens) (UniProt O00481). Briefly: Inhibition of HMBPP binding to recombinant C-terminal His-tagged BTN3A1 intracellular domain (unknown origin) expressed in BL21(DE) assessed as change in entropy of HMBPP binding at 100-fold molar excess of compound by isothermal titration calorimetry (reference value: 19 kJ/mol). It counts as cell-based. For orientation: ITC needs no label: the signal is the heat of the interaction.

The target is the same in data set [8]. Briefly: Inhibition of HMBPP binding to recombinant C-terminal His-tagged BTN3A1 intracellular domain (unknown origin) expressed in BL21(DE) assessed as change in entropy of HMBPP binding at 10-fold higher dose of compound by isothermal titration calorimetry (reference value: 19 kJ/mol). It counts as cell-based.
The target is the same in data set [9]. Briefly: Inhibition of HMBPP binding to recombinant C-terminal His-tagged BTN3A1 intracellular domain (unknown origin) expressed in BL21(DE) by isothermal titration calorimetry.
A short description of data set [10]: Toxicity in human Vgamma9/Vdelta2 T cells at >= 10 uM treated for 72 hrs measured on day 11 post last treatment by flow cytometry. It counts as cell-based. Particulars: vgamma9/vdelta2 t cell. The procedure, abridged:
as §2

Data set [11] addresses Butyrophilin subfamily 3 member A1 (Homo sapiens) (UniProt O00481). Briefly: Binding affinity to recombinant C-terminal His-tagged BTN3A1 intracellular domain (unknown origin) expressed in BL21(DE) at […] by isothermal titration calorimetry. The procedure, abridged:
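Full intracellular domain of BTN3A1 was purified as previously described. Protein was at 43 μM and titrant compound at 300–860 μM. Three independent titrations were run per compound.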

The target is the same in data set [12]. The data set is described as follows: Binding affinity to recombinant C-terminal His-tagged BTN3A1 intracellular domain (unknown origin) expressed in BL21(DE) assessed as change in entropy at 240 uM by isothermal titration calorimetry.
For data set [13] the target is unchanged. Briefly: Binding affinity to recombinant C-terminal His-tagged BTN3A1 intracellular domain (unknown origin) expressed in BL21(DE) assessed as change in entropy at 688 uM by isothermal titration calorimetry. The procedure, abridged:
(§3)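 Purified full BTN3A1 intracellular domain at 43 μM titrated with compound at 300–860 μM by isothermal titration calorimetry. Three independent titrations per compound.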

For data set [14] the target is unchanged. Briefly: Binding affinity to recombinant C-terminal His-tagged BTN3A1 intracellular domain (unknown origin) expressed in BL21(DE) assessed as change in entropy at 480 uM by isothermal titration calorimetry. The procedure, abridged:
as §3

Butyrophilin subfamily 3 member A1 (Homo sapiens), sequence (O00481 30-513 limits assumed): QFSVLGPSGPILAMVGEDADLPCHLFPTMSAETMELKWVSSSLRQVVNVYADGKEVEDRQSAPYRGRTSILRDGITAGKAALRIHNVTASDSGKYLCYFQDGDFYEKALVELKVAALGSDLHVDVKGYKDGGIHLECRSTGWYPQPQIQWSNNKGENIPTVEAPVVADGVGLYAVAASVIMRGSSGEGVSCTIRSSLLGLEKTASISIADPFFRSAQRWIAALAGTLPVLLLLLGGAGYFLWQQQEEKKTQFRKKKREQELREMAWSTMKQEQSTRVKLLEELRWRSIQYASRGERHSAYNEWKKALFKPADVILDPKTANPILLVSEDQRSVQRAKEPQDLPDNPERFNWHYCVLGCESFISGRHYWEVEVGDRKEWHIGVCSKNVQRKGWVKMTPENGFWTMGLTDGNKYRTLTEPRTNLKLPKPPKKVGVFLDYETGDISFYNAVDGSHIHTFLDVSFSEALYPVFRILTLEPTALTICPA

Consider `C/C(=C\CCP(=O)(OCOC(=O)C(C)(C)C)OCOC(=O)C(C)(C)C)CO`, for which the result in data set [1] and in [2] was Active. Moreover, the “Ratio IC50/EC50” value in data set [3] was found to be 110. Besides, the Ratio EC50 in data set [4] turned out to be 0.094. In [5], half-maximal inhibition (IC50 at 72 h) was put at 0.6 µM.
With `CC(C)=CCCP(=O)(CP(=O)(OCOC(=O)C(C)(C)C)OCOC(=O)C(C)(C)C)OCOC(=O)C(C)(C)C` (configuration not stated), the IC50 (as a rule, the concentration that inhibits the measured activity by half) with K562 worked out at 9.7 µM. The compound further displayed an IC50 at 72 h in [5] of more than 100 µM. Besides, the selectivity ratio in data set [6] is more than 10.
As for `C/C(=C\COP(=O)(O)OP(=O)(O)O)CO`, the IC50 in the data set on K562 is more than 100 µM. The outcome in [1] and in [2] was Active. The compound further returned an IC50 at 72 h in [5] of 0.5 µM.
Turning to `COP(=O)(CC/C=C(\C)CO)CP(=O)(OC)OC` (configuration not stated), the IC50 in the data set on K562 is more than 100 µM. In data set [5], this compound registered an IC50 at 72 h of more than 100 µM.
As for `CC(C)=CCCP(=O)(O)CP(=O)(O)O`, the results for the TdeltaS in data set [7] and in data set [8] were 6.69 kcal/mol and -1.1 kcal/mol, respectively. In addition, the IC50 in the data set with K562 was more than 100 µM. For the same compound, in [9], the inhibition entry was “Dose-dependent effect”. For the same compound, in data set [5], the half-maximal inhibitory concentration (IC50) at 72 h was more than 100 µM.
In the case of `C/C(=C\CCP(=O)(CP(=O)(OCOC(=O)C(C)(C)C)OCOC(=O)C(C)(C)C)OCOC(=O)C(C)(C)C)CO` (configuration not stated), the result in data set [1] and in data set [2] was Active. Also, the “Ratio IC50/EC50” value in [3] was 85. In data set [10], the Activity result is “Toxic”. In addition, the IC50 at 72 h in [5] was 3.5 µM. In addition, the result in data set [11] was inactive. The selectivity ratio in [6] was more than 29.
For `C/C(=C\CCP(=O)(O)O)CO`, the Ratio EC50 in [4] came to 0.00013.
The compound `C/C(=C\CCP(=O)(O)CP(=O)(O)O)CO` had an IC50 with K562 of more than 100 µM. Moreover, the results for the TdeltaS in data set [12], in data set [13] and in data set [14] were -12 kcal/mol, -12.1 kcal/mol and -13.2 kcal/mol, respectively. Moreover, the IC50 at 72 h in data set [5] is more than 100 µM.

Values taken from ChEMBL document CHEMBL4007426, “Phosphinophosphonates and Their Tris-pivaloyloxymethyl Prodrugs Reveal a Negatively Cooperative Butyrophilin Activation Mechanism” (J Med Chem, 2017).
